Measurements as given in ChEMBL document CHEMBL3124772, “Design, synthesis, and evaluation of conformationally restricted acetanilides as potent and selective β3 adrenergic receptor agonists for the treatment of overactive bladder” (J Med Chem, 2014).

Tests used:
Cytochrome P450 2D6 = Cytochrome P450 2D6 (Homo sapiens, UniProt P10635); test: Inhibition of CYP2D6 in human liver microsomes assessed as dextromethorphan O-demethylation; type: ADME
[1] = target: Beta-3 adrenergic receptor (Canis lupus familiaris, UniProt O02662); test: Agonist activity at dog beta-3 adrenergic receptor expressed in CHO cells assessed as increase in intracellular cAMP accumulation after 30 mins by time-resolved fluorescence assay; type: functional, cell-based
In short: (§1)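 CHO cells stably transfected with cloned β3-AR, harvested after 3 days subculture with enzyme-free dissociation, 6000 cells in HBSS with 5 mM HEPES, 0.1% BSA and 0.6 mM IBMX. Ligand at 10⁻¹⁰ to 10⁻⁵ M final, 30 min room temperature with labeled cAMP antibody; LANCE TR-FRET read after 1 h detection, cAMP from standard curve.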

[2] = target: Beta-3 adrenergic receptor (Macaca mulatta, UniProt Q28524); test: Agonist activity at rhesus monkey beta-3 adrenergic receptor expressed in CHO cells assessed as increase in intracellular cAMP accumulation after 30 mins by time-resolved fluorescence assay; type: functional, cell-based; in short: as §1
[3] = target: Beta-2 adrenergic receptor (Homo sapiens, UniProt P07550); test: Displacement of [125I]-cyanopindolol from recombinant human beta-2 adrenergic receptor expressed in CHO cell membranes after 1 hr by scintillation counting analysis
Cytochrome P450 3A4 = Cytochrome P450 3A4 (Homo sapiens, UniProt P08684); test: Inhibition of CYP3A4 in human liver microsomes assessed as testosterone 6beta-hydroxylation; type: ADME
[4] = target: T1, Beta-3 adrenergic receptor (Homo sapiens, UniProt P13945); test: Agonist activity at human beta-3 adrenergic receptor expressed in CHO cells assessed as increase in intracellular cAMP accumulation at 10^-10 to 10^-5 M after 30 mins by time-resolved fluorescence assay relative to R-(-)isoproterenol; type: functional, cell-based; in short: as §1
[5] = target: Voltage-dependent L-type calcium channel subunit alpha-1C (Homo sapiens, UniProt Q13936); test: Displacement of [3H]-diltiazem from human CaV1.2
[6] = target: Beta-3 adrenergic receptor (Macaca mulatta) (UniProt Q28524); test: Agonist activity at rhesus monkey beta-3 adrenergic receptor expressed in CHO cells assessed as increase in intracellular cAMP accumulation at 10^-10 to 10^-5 M after 30 mins by time-resolved fluorescence assay relative to R-(-)isoproterenol; type: functional, cell-based; in short: as §1
[7] = Plasma clearance in Sprague-Dawley rat at 1 mg/kg, iv and 2 mg/kg, po; type: ADME, organism-based
[8] = Fraction unbound in Sprague-Dawley rat plasma at 1 mg/kg, iv and 2 mg/kg, po; type: ADME, organism-based; details: Sprague-Dawley, plasma
Cytochrome P450 2C9 = Cytochrome P450 2C9 (Homo sapiens, UniProt P11712); test: Inhibition of CYP2C9 in human liver microsomes assessed as diclofenac alpha'-hydroxylation; type: ADME
[9] = target: Sodium-dependent serotonin transporter (Homo sapiens, UniProt P31645); test: Inhibition of human SERT expressed in HEK293 cells incubated for 30 mins prior to fluorescent substrate addition measured after 30 mins by fluorescent dye uptake assay; type: cell-based
In short: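 HEK293 stably expressing human SERT, 20000 cells/well plated overnight at 37 °C, then in HBSS with 20 mM HEPES and 0.1% BSA. Compound added from 100× DMSO stock, 30 min at 37 °C, then fluorescent transporter substrate for 30 more min. Fluorescence read at 440/520 nm, normalized to DMSO (0%) and 10 μM fluoxetine (100%), four-parameter fit for IC50.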

[10] = target: Sodium channel protein type 5 subunit alpha (Homo sapiens, UniProt Q14524); test: Inhibition of human NaV1.5
[11] = Half life in Sprague-Dawley rat at 1 mg/kg, iv and 2 mg/kg, po; type: ADME, organism-based; details: in vivo
[12] = Intrinsic clearance in rat liver microsomes; type: ADME; details: read-out: CLH
[13] = target: Beta-3 adrenergic receptor (Rattus norvegicus) (UniProt P26255); test: Agonist activity at rat beta-3 adrenergic receptor expressed in CHO cells assessed as increase in intracellular cAMP accumulation at 10^-10 to 10^-5 M after 30 mins by time-resolved fluorescence assay relative to R-(-)isoproterenol; type: functional, cell-based; in short: as §1
[14] = target: Voltage-gated inwardly rectifying potassium channel KCNH2 (Homo sapiens, UniProt Q12809); test: Inhibition of human ERG
[15] = target: T1, Beta-3 adrenergic receptor; test: Agonist activity at human beta-3 adrenergic receptor expressed in CHO cells assessed as increase in intracellular cAMP accumulation after 30 mins by time-resolved fluorescence assay; type: functional, cell-based; in short: as §1
[16] = target: Beta-1 adrenergic receptor (Homo sapiens, UniProt P08588); test: Displacement of [125I]-cyanopindolol from recombinant human beta-1 adrenergic receptor expressed in CHO cell membranes after 1 hr by scintillation counting analysis
[17] = target: Beta-3 adrenergic receptor (Canis lupus familiaris) (UniProt O02662); test: Agonist activity at dog beta-3 adrenergic receptor expressed in CHO cells assessed as increase in intracellular cAMP accumulation at 10^-10 to 10^-5 M after 30 mins by time-resolved fluorescence assay relative to R-(-)isoproterenol; type: functional, cell-based; in short: as §1
[18] = Apparent permeability in MDCK2 cells; type: ADME, cell-based, Canis lupus familiaris, MDCK-II; details: dog, MDCK
[19] = Oral bioavailability in Sprague-Dawley rat at 2 mg/kg; type: ADME, organism-based; details: in vivo
[20] = target: Beta-3 adrenergic receptor (Rattus norvegicus, UniProt P26255); test: Agonist activity at rat beta-3 adrenergic receptor expressed in CHO cells assessed as increase in intracellular cAMP accumulation after 30 mins by time-resolved fluorescence assay; type: functional, cell-based; in short: as §1
[21] = Plasma clearance in rhesus monkey at 1 mg/kg, iv and 2 mg/kg, po; type: ADME, organism-based, Macaca mulatta
[22] = Oral bioavailability in Beagle dog at 2 mg/kg; type: ADME, organism-based, Canis lupus familiaris; details: in vivo
[23] = Intrinsic clearance in monkey liver microsomes; type: ADME, Macaca mulatta, Microsome; details: rhesus monkey, read-out: CLH
[24] = Oral bioavailability in rhesus monkey at 2 mg/kg; type: ADME, organism-based, Macaca mulatta; details: in vivo
Rattus norvegicus [25] = test: Reduction of micturition pressure at 1.2 uM unbound plasma level in acetic acid-induced Sprague-Dawley rat bladder hyperactivity model at 10 mg/kg, iv administered as 1 to 2 hrs infusion relative to vehicle-treated control; type: functional; set-up: scale not given: the % may be the effect or the level left
[26] = Fraction unbound in rhesus monkey plasma at 1 mg/kg, iv and 2 mg/kg, po; type: ADME, organism-based, Macaca mulatta
[27] = Half life in Beagle dog at 1 mg/kg, iv and 2 mg/kg, po; type: ADME, organism-based, Canis lupus familiaris; details: in vivo
[28] = Intrinsic clearance in dog liver microsomes; type: ADME, Canis lupus familiaris; details: read-out: CLH
[29] = Plasma clearance in Beagle dog at 1 mg/kg, iv and 2 mg/kg, po; type: ADME, organism-based, Canis lupus familiaris
[30] = Lipophilicity, log D of the compound at pH 7.3; type: physicochemical; details: buffer
Rattus norvegicus [31] = test: Reduction of micturition pressure in iv dosed acetic acid-induced Sprague-Dawley rat bladder hyperactivity model administered as 1 to 2 hrs infusion; type: functional, organism-based
[32] = Fraction unbound in Beagle dog plasma at 1 mg/kg, iv and 2 mg/kg, po; type: ADME, organism-based, Canis lupus familiaris
Plasma [33] = test: Unbound plasma concentration in acetic acid-induced Sprague-Dawley rat bladder hyperactivity model at 3 mg/kg, iv administered as 1 to 2 hrs infusion; type: ADME, organism-based; set-up: dose 3 mg/kg, route intravenous; details: in vivo
[34] = Half life in rhesus monkey at 1 mg/kg, iv and 2 mg/kg, po; type: ADME, organism-based, Macaca mulatta; details: in vivo
[35] = Intrinsic clearance in human liver microsomes; type: ADME; details: read-out: CLH
Plasma [36] = test: Unbound plasma concentration in acetic acid-induced Sprague-Dawley rat bladder hyperactivity model at 1 mg/kg, iv administered as 1 to 2 hrs infusion; type: ADME, organism-based; set-up: dose 1 mg/kg, route intravenous; details: in vivo
Plasma [37] = test: Unbound plasma concentration in acetic acid-induced Sprague-Dawley rat bladder hyperactivity model at 10 mg/kg, iv administered as 1 to 2 hrs infusion; type: ADME, organism-based; set-up: dose 10 mg/kg, route intravenous; details: in vivo
Homo sapiens = species on record: Homo sapiens; test: Selectivity ratio of IC50 for human SERT to EC50 for human beta-3 adrenergic receptor
Rattus norvegicus [38] = test: Reduction of micturition pressure at 27 uM unbound plasma level in acetic acid-induced Sprague-Dawley rat bladder hyperactivity model at 10 mg/kg, iv administered as 1 to 2 hrs infusion relative to vehicle-treated control; type: functional; set-up: scale not given: the % may be the effect or the level left

Cytochrome P450 2C9, sequence (P11712 whole entry): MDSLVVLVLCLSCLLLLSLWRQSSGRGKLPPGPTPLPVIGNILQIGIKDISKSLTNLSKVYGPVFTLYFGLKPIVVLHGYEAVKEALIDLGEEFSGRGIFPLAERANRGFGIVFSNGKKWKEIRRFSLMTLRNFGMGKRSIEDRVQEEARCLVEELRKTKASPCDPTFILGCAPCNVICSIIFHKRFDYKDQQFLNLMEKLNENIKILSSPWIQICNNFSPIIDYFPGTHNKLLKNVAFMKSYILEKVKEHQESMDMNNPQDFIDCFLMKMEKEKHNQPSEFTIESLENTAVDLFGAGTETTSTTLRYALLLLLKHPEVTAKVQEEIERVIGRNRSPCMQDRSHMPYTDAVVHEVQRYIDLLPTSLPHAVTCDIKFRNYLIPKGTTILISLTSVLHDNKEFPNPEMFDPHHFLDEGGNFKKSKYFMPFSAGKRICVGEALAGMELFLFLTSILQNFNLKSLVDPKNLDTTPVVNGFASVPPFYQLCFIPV
Sodium-dependent serotonin transporter, sequence (P31645 whole entry): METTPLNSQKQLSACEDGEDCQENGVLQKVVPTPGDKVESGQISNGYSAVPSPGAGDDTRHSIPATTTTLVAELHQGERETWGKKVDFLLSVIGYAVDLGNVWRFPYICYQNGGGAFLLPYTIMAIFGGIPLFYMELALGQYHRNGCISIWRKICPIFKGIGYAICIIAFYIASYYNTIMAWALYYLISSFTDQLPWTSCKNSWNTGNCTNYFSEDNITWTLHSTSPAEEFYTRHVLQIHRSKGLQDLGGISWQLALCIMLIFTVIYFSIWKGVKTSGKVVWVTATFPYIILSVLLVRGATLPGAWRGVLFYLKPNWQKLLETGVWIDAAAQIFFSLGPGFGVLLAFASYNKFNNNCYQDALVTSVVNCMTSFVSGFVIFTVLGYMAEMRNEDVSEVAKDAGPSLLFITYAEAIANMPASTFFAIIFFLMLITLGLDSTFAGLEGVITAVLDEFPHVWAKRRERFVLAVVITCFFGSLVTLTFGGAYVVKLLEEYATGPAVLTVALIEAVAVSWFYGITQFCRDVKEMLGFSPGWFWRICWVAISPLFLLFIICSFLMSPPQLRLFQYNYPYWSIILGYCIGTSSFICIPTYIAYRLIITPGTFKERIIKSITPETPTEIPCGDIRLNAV
Sodium channel protein type 5 subunit alpha, sequence (Q14524 whole entry): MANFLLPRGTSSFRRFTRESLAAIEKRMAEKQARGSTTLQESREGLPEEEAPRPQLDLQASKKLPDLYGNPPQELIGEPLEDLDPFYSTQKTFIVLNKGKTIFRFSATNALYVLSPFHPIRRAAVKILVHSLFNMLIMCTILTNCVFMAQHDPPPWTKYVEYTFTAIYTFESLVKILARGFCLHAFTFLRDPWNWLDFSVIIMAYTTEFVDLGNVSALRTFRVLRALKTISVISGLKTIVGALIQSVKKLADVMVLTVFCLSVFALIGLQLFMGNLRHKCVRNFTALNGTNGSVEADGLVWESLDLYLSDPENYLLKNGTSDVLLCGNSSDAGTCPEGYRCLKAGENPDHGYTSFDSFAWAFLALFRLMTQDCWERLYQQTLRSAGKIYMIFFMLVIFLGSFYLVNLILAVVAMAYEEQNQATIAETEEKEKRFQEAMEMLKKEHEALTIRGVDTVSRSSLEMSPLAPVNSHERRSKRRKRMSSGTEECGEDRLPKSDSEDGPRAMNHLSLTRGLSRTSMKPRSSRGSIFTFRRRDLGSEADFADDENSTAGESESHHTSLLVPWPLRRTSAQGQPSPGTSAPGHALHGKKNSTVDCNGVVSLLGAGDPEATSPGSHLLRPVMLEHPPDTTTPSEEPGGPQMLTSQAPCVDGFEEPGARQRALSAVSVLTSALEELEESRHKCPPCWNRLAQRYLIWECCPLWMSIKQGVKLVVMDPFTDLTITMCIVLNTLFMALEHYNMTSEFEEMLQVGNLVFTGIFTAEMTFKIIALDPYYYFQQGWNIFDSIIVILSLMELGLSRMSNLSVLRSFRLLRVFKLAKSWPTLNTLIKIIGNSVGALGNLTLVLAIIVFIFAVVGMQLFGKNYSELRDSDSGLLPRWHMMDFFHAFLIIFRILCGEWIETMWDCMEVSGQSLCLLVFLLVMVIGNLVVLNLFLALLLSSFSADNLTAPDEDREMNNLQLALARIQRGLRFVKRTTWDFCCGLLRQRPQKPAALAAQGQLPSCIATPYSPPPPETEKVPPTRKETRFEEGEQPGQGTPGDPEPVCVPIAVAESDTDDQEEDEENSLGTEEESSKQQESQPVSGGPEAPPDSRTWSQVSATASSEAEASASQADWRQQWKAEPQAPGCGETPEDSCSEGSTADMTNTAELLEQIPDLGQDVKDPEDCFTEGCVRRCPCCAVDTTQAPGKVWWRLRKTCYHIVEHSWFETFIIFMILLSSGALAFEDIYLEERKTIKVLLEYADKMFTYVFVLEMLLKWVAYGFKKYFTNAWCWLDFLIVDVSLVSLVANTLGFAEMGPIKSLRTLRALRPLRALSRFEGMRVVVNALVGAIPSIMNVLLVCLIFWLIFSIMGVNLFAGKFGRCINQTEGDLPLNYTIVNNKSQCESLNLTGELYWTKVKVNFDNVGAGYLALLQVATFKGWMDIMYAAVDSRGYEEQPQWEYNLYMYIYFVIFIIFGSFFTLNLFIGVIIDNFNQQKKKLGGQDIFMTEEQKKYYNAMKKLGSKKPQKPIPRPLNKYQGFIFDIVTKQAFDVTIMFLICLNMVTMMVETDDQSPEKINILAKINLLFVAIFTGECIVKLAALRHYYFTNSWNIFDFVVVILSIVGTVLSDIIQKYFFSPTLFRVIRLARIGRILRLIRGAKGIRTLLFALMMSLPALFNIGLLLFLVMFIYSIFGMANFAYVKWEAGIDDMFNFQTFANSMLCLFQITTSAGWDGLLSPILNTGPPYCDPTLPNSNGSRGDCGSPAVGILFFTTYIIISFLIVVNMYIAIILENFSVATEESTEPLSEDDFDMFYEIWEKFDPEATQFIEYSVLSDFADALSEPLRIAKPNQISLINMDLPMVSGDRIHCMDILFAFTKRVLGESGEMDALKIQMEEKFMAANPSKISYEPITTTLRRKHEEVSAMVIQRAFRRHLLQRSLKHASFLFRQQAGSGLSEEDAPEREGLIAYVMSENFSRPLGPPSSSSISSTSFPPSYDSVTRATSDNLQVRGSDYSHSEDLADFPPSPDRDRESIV
Beta-3 adrenergic receptor (Rattus norvegicus), sequence (P26255 whole entry): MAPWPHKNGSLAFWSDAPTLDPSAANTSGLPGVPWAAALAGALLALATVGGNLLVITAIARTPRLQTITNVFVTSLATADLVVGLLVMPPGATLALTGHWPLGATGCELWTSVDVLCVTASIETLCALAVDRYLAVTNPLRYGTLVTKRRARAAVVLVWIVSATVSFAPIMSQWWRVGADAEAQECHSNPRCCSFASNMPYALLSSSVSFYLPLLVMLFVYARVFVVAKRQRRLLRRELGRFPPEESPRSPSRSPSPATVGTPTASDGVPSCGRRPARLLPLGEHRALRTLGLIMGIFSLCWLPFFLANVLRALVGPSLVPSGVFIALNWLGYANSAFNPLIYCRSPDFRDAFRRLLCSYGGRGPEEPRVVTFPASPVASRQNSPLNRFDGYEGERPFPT
Beta-3 adrenergic receptor (Rattus norvegicus, UniProt P26255), sequence (P26255 whole entry): as above
Beta-2 adrenergic receptor, sequence (P07550 whole entry): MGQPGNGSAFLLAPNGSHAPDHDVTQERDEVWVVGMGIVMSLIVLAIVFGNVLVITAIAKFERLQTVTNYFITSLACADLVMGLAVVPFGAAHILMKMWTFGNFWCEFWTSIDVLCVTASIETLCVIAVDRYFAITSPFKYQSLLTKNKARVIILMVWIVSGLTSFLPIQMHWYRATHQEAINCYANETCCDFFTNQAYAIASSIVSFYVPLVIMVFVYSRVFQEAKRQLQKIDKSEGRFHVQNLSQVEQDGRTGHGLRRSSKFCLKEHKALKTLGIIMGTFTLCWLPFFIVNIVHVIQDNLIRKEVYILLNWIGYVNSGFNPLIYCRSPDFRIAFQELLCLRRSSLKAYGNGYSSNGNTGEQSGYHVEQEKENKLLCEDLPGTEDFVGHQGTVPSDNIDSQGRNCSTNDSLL
Beta-3 adrenergic receptor (Macaca mulatta), sequence (Q28524 whole entry): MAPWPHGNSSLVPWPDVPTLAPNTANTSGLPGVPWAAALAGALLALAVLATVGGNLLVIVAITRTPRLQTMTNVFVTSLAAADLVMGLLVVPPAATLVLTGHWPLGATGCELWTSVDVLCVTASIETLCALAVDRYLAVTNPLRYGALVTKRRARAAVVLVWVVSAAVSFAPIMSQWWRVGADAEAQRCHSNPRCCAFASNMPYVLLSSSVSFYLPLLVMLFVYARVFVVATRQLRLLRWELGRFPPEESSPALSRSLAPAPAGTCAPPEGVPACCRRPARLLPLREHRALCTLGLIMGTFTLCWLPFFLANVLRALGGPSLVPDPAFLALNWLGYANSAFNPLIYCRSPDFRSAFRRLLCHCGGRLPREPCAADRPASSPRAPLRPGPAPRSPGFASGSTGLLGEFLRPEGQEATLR
Beta-3 adrenergic receptor (Macaca mulatta, UniProt Q28524), sequence (Q28524 whole entry): as above
Cytochrome P450 3A4, sequence (P08684 whole entry): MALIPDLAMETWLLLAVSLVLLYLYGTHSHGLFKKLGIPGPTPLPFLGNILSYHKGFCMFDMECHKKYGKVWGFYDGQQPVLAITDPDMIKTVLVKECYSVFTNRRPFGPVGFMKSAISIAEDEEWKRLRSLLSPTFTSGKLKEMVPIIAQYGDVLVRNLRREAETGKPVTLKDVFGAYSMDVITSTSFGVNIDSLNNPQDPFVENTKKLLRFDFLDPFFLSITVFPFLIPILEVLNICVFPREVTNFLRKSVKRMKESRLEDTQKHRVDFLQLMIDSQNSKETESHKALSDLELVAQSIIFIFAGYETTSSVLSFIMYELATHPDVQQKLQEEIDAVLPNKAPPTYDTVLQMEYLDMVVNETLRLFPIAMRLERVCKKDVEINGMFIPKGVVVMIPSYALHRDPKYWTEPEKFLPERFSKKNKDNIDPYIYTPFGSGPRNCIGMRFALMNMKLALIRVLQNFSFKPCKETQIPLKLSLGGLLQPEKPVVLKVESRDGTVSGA

Structure (SMILES): Nc1nc2c(s1)CC[C@H]2C(=O)Nc1ccc(C[C@@H]2CC[C@H]([C@H](O)c3ccccc3)N2)cc1
- IC50 (Cytochrome P450 2D6): 18.3 µM
- EC50 [1]: 0.00019 µM
- EC50 [2]: 0.06 nM
- IC50 [3]: > 20 µM
- IC50 (Cytochrome P450 3A4): 86 µM
- Activity [4]: 91%
- IC50 [5]: > 30 µM
- Activity [6]: 78%
- clearance [7]: 50 mL/min/kg
- fraction unbound [8]: 0.18
- IC50 (Cytochrome P450 2C9): > 100 µM
- IC50 [9]: 1.22 µM
- IC50 [10]: 5.6 µM
- half-life [11]: 4 h
- CLint scaled [12]: 59 mL/min/kg
- Activity [13]: 100%
- IC50 [14]: 12.7 µM
- EC50 [15]: 0.00015 µM
- IC50 [16]: > 20 µM
- Activity [17]: 102%
- Papp [18]: 5 ×10⁻⁶ cm/s
- bioavailability [19]: 6%
- EC50 [20]: 0.0013 µM

Structure (SMILES): Nc1nc(CC(=O)Nc2ccc(C[C@@H]3CCC([C@H](O)c4ccccc4)N3)cc2)cs1 (single isomer, unassigned)
- IC50 (Cytochrome P450 2D6): 2.2 µM
- IC50 [3]: > 20 µM
- IC50 (Cytochrome P450 3A4): > 100 µM
- Activity [4]: 92%
- IC50 [5]: 8.2 µM
- clearance [7]: 11 mL/min/kg
- fraction unbound [8]: 0.06
- IC50 (Cytochrome P450 2C9): > 100 µM
- IC50 [9]: 1.61 µM
- IC50 [10]: > 30 µM
- half-life [11]: 8 h
- CLint scaled [12]: 38 mL/min/kg
- IC50 [16]: > 20 µM
- Papp [18]: 5 ×10⁻⁶ cm/s

Structure (SMILES): O=C(Nc1ccc(C[C@@H]2CC[C@H]([C@H](O)c3cccnc3)N2)cc1)[C@@H]1CCc2scnc21
- clearance [21]: 36 mL/min/kg
- IC50 (Cytochrome P450 2D6): 78.8 µM
- bioavailability [22]: 67%
- CLint scaled [23]: 205 mL/min/kg
- EC50 [1]: 0.005 µM
- EC50 [2]: 2 nM
- IC50 [3]: > 20 µM
- IC50 (Cytochrome P450 3A4): > 100 µM
- bioavailability [24]: 8%
- Activity (Rattus norvegicus [25]): 59%
- fraction unbound [26]: 1
- Activity [4]: 103%
- half-life [27]: 6 h
- IC50 [5]: > 30 µM
- CLint scaled [28]: < 10 mL/min/kg
- clearance [29]: 27 mL/min/kg
- Activity [6]: 98%
- clearance [7]: 33 mL/min/kg
- fraction unbound [8]: 0.19
- logD [30]: 0.9
- Activity (Rattus norvegicus [31]): Dose-dependent effect
- IC50 (Cytochrome P450 2C9): > 100 µM
- IC50 [9]: 0.422 µM
- IC50 [10]: > 30 µM
- half-life [11]: 2 h
- fraction unbound [32]: 0.7
- Cp(f) (Plasma [33]): 260 nM
- half-life [34]: 2 h
- CLint scaled [35]: < 10 mL/min/kg
- CLint scaled [12]: < 15 mL/min/kg
- Activity [13]: 89%
- EC50 [15]: 0.00136 µM
- IC50 [16]: > 20 µM
- Activity [17]: 82%
- Papp [18]: 13 ×10⁻⁶ cm/s
- bioavailability [19]: 41%
- EC50 [20]: 0.0276 µM
- Cp(f) (Plasma [36]): 90 nM
- Cp(f) (Plasma [37]): 1170 nM

Structure (SMILES): O=C(Nc1ccc(C[C@@H]2CC[C@H]([C@H](O)c3cccnc3)N2)cc1)[C@@H]1CCc2ccnn21
- clearance [21]: 36 mL/min/kg
- IC50 (Cytochrome P450 2D6): > 100 µM
- bioavailability [22]: 100%
- CLint scaled [23]: 261 mL/min/kg
- EC50 [1]: 0.022 µM
- Ratio IC50/EC50 (Homo sapiens): 243
- EC50 [2]: 4.7 nM
- IC50 [3]: > 20 µM
- IC50 (Cytochrome P450 3A4): > 100 µM
- bioavailability [24]: 11%
- fraction unbound [26]: 1
- Activity [4]: 84%
- half-life [27]: 8 h
- IC50 [5]: > 30 µM
- CLint scaled [28]: 31 mL/min/kg
- clearance [29]: 34 mL/min/kg
- Activity [6]: 93%
- clearance [7]: 24 mL/min/kg
- fraction unbound [8]: 0.36
- logD [30]: 0.9
- Activity (Rattus norvegicus [31]): Dose-dependent effect
- IC50 (Cytochrome P450 2C9): > 100 µM
- IC50 [9]: 0.898 µM
- IC50 [10]: > 30 µM
- half-life [11]: 3 h
- fraction unbound [32]: 0.7
- Cp(f) (Plasma [33]): 7600 nM
- half-life [34]: 4 h
- Activity (Rattus norvegicus [38]): 69%
- CLint scaled [35]: 19 mL/min/kg
- CLint scaled [12]: 55 mL/min/kg
- Activity [13]: 98%
- IC50 [14]: > 30 µM
- EC50 [15]: 0.0037 µM
- IC50 [16]: > 20 µM
- Activity [17]: 86%
- Papp [18]: 6 ×10⁻⁶ cm/s
- bioavailability [19]: 35%
- EC50 [20]: 0.434 µM
- Cp(f) (Plasma [36]): 2000 nM
- Cp(f) (Plasma [37]): 26800 nM
